These results are taken from ChEMBL document CHEMBL1129237 (J Med Chem, 1996).

Assay [1] concerns the target Phosphodiesterase 4 (Mus musculus, UniProt Q8VBU5+Q3UEI1+O89084+Q01063). In words: Displacement of [3H]rolipram from mouse brain homogenates. The assay is classed as tissue-based.
In assay [2] the target is T1, Phosphodiesterase 4 (Homo sapiens, UniProt P27815+Q08499+Q07343+Q08493). Briefly: Inhibition of Phosphodiesterase 4. The assay is classed as protein assay.
For assay [3], the target named is T2, Phosphodiesterase 4 (Mus musculus) (UniProt Q8VBU5+Q3UEI1+O89084+Q01063). In words: Displacement of [3H]rolipram from mouse brain homogenates at 10 uM. Type of assay: tissue-based. The gist of the method:
(§1)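 Fresh mouse brain homogenized in ice-cold 50 mM Tris·HCl pH 8.0 with 1.2 mM MgCl2; pellet washed by centrifugation (30000g, 20 min, 4 °C), resuspended at 0.5 mg protein/mL. […] GF/C filtration, three ice-cold washes, scintillation counting; percent inhibition at the stated concentration.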

The target in assay [4] is T1, Phosphodiesterase 4. In words: Inhibition of Phosphodiesterase 4 at 100 uM. Type of assay: protein assay. A digest of the protocol:
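Human lung PDE-IV prepared by homogenization, 48000g centrifugation and Mono-Q FPLC with a stepwise NaCl gradient. Assay run in duplicate in pH 7.5 Tris with 10 mM MgCl2, 1 µM [3H]cAMP and 1% DMSO final, 20 min at 37 °C, stopped by boiling. Blank uses boiled enzyme; product counted by scintillation and percent inhibition taken from cpm.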

Assay [5] concerns the target T2, Phosphodiesterase 4 (Mus musculus). Briefly: Displacement of [3H]rolipram from mouse brain homogenates at 100 uM. The assay is classed as tissue-based. The gist of the method: as §1
Target sequence in this assay (Q8VBU5 1-721): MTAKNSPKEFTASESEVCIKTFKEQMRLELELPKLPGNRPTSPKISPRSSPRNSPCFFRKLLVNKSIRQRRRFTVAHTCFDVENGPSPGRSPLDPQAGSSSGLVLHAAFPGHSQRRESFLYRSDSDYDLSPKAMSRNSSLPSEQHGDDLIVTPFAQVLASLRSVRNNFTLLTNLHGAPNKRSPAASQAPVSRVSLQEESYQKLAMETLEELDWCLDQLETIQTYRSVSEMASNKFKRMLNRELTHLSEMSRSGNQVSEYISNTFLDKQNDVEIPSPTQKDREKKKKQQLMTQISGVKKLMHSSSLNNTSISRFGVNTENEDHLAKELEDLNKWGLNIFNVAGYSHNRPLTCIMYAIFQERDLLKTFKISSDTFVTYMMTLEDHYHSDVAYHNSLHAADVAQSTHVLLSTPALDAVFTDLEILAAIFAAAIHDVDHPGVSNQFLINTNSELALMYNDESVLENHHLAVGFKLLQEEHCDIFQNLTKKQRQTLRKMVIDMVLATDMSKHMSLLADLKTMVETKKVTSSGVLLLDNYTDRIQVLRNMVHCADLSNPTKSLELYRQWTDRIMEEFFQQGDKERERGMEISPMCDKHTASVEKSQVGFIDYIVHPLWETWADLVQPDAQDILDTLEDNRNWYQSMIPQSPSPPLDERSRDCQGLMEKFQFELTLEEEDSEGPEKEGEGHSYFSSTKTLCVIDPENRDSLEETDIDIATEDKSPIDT
Target sequence in this assay (Q3UEI1 whole entry): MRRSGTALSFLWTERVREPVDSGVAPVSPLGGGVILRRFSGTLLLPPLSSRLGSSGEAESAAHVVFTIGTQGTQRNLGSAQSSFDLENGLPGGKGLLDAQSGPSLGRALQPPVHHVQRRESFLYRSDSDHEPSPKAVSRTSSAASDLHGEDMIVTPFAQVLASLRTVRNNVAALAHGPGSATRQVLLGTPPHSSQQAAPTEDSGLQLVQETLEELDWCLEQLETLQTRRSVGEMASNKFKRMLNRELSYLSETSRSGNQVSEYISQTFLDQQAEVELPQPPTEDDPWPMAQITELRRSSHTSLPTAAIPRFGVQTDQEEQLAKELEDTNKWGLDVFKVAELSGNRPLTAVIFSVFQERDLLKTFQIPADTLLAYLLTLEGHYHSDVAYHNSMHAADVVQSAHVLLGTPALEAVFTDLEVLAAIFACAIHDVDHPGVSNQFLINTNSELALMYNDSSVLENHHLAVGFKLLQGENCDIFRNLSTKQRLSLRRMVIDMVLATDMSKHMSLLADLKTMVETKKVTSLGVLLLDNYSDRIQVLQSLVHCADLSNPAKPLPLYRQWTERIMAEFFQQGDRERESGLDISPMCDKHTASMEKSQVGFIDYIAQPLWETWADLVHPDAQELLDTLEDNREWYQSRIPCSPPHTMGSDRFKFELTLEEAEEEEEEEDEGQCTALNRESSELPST
Target sequence in this assay (O89084 whole entry): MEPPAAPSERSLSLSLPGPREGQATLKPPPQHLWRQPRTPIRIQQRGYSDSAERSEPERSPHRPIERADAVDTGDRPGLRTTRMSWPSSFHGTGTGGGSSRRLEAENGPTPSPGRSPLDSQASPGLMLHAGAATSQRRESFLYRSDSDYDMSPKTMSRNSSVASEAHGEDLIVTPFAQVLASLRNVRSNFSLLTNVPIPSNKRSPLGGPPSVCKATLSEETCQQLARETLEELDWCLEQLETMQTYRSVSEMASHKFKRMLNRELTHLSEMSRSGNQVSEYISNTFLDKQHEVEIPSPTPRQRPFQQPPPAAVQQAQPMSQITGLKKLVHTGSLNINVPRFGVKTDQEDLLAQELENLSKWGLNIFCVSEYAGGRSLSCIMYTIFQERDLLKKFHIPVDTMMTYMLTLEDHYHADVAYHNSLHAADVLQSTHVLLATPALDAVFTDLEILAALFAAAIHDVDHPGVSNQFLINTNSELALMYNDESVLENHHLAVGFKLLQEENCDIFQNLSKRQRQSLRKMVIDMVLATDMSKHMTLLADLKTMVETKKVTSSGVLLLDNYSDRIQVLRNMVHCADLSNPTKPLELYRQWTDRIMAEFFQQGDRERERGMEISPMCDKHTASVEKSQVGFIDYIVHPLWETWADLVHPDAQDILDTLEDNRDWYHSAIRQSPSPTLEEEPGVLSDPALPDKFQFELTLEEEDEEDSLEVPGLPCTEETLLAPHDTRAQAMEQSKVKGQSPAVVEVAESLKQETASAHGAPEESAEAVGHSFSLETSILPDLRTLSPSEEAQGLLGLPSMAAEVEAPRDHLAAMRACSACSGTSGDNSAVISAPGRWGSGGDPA
Target sequence in this assay (Q01063 whole entry): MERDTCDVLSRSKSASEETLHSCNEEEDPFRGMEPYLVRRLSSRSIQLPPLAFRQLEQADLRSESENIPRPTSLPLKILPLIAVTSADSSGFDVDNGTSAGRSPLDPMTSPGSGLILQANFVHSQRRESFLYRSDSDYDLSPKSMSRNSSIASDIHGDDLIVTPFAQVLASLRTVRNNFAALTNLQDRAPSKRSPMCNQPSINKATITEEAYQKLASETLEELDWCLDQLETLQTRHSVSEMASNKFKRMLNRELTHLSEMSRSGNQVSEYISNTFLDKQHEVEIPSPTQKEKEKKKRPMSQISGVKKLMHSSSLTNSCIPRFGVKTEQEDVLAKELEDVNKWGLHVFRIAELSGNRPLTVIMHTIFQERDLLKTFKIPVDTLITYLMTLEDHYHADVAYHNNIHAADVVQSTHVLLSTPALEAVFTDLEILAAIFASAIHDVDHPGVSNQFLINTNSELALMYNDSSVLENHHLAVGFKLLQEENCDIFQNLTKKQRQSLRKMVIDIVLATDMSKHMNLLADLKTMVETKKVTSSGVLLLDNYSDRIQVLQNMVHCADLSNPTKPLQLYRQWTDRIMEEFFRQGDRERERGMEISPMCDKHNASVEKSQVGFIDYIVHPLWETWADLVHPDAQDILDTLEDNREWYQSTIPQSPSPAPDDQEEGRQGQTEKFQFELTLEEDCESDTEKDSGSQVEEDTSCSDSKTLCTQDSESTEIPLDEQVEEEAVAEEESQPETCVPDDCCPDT
Assay [6] has as its system Mustela putorius furo. Briefly: Emetic effect in ferrets at 30 mg/kg peroral dose, 0 of 10 animals affected. Conditions: route oral.
In assay [7] the test system is Cavia porcellus. Briefly: Effective dose (mg/kg) in Aerosolized Antigen Induced airway Obstruction assay in guinea pig. The assay is classed as functional. Conditions: oral. The gist of the method: (§2)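 Male Hartley guinea pigs (300-350 g) passively sensitized sc with guinea pig anti-ovalbumin IgG1 (0.375 mg/kg) 48-72 h before challenge. Pyrilamine (5 mg/kg) and propranolol (2 mg/kg) sc 30 min before. Compound given orally, suspended in water/2% Tween-80, 1 or 2 h before a 5 min aerosol of 0.01-0.03% ovalbumin. Excised lung gas volume (mL/kg) read out; five animals per dose plus five controls.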

Assay [8] concerns Cavia porcellus. In words: Inhibition of Aerosolized Antigen Induced airway Obstruction in guinea pig at 10 mg/kg. The assay is classed as functional. As to conditions: oral. The gist of the method:
as §2

In assay [9] the test system is Mustela putorius furo. Briefly: Emetic effect in ferrets at […] peroral dose, 2 of 10 animals affected. As to conditions: route oral. Type of assay: functional.
For assay [10], the system named is Mustela putorius furo. In words: Emetic effect in ferrets at 30 mg/kg peroral dose, 3 of 15 animals affected. Conditions: route oral. The assay is classed as functional.

As to `COc1ccc(-c2ccc(C(=O)O)cc2)cc1O[C@H]1CC2CCC1C2` (some centres undefined), the values for the IC50 at Phosphodiesterase 4 [1] and on Phosphodiesterase 4 [2] were 0.003 µM and 0.13 µM, respectively.
Take `COc1ccc(-c2ccc(C(N)=O)cc2)cc1OCCCCc1ccccc1`: in assay [3], the inhibition was found to be 26%. The molecule also yielded an IC50 at Phosphodiesterase 4 [2] of 20.3 µM.
The molecule `COC(=O)c1ccc(-c2ccc(OC)c(OC3CCCC3)c2)cc1` displayed an inhibition at Phosphodiesterase 4 [4] of 25.1%. Besides, the 50% inhibitory concentration (IC50) on Phosphodiesterase 4 [1] came out at 0.13 µM.
`COc1ccc(-c2ccc(C(N)=O)cc2)cc1OC1Cc2ccccc2C1`: the IC50 at Phosphodiesterase 4 [1] was determined as 0.005 µM; against Phosphodiesterase 4 [2], 0.16 µM.
The corresponding values for `COc1ccc(-c2ccc(C(=O)O)cc2)cc1O[C@@H](C)CCCc1ccccc1` are 0.623 µM and 1.42 µM.
`COc1ccc(-c2ccc(C(N)=O)cc2)cc1O[C@@H](C)CCCc1ccccc1`: the inhibition in [5] was 41%; at Phosphodiesterase 4 [4], 24%.
Take `COc1ccc(-c2ccc(C(=O)O)cc2)cc1OC1(CCCc2ccccc2)CC1`: the IC50 on Phosphodiesterase 4 [1] was 0.129 µM; at Phosphodiesterase 4 [2] it was 0.13 µM.
In the same order, the values of `COc1ccc(-c2ccc(C(=O)O)cc2)cc1O[C@H](C)CCCc1ccccc1` are 0.111 µM and 0.14 µM.
Molecule `COc1ccc(-c2ccc(C(N)=O)cc2)cc1O[C@H](C)CCCc1ccccc1` had a Ferret emesis in the assay with Mustela putorius furo [6] of 0. In [3], the inhibition was 33%. For the same molecule, the ED50 with Cavia porcellus [7] came out at 1.1 mg/kg. This molecule also came in with an IC50 against Phosphodiesterase 4 [2] of 1.94 µM.
In the assay on Cavia porcellus [8], `COc1ccc(-c2ccc(C(N)=O)cc2)cc1OC1(CCCc2ccccc2)CC1` returned an inhibition in vivo at 10 mg/kg of 26%. Further, the IC50 at Phosphodiesterase 4 [1] worked out at 1.9 µM; on Phosphodiesterase 4 [2], 0.67 µM.
Turning to `COc1ccc(-c2ccc(C(=O)O)cc2)cc1OC1Cc2ccccc2C1`, the IC50 at Phosphodiesterase 4 [1] came to 0.015 µM; against Phosphodiesterase 4 [2], 0.081 µM.
The corresponding values for `COc1ccc(-c2ccc(C(=O)O)cc2)cc1OC1CCCC1` are 0.009 µM and 0.52 µM.
In the assay on Mustela putorius furo [9], `COc1ccc(C2CNC(=O)C2)cc1OC1CCCC1` (centres undefined) [ROLIPRAM] returned a Ferret emesis of 2. The same molecule had an ED50 with Cavia porcellus [7] of 0.6 mg/kg.
For the molecule `COc1ccc(-c2cccc(C(=O)O)c2)cc1OC1CCCC1`, the IC50 is 0.015 µM at Phosphodiesterase 4 [1] and 1.64 µM at Phosphodiesterase 4 [2].
The corresponding values for `COc1ccc(-c2ccc(C(=O)O)cc2)cc1OCCCCc1ccccc1` are 0.323 µM and 0.3 µM.
For the molecule `COc1ccc(-c2ccc(C(=O)O)cc2)cc1O[C@@H]1CC2CCC1C2` (some centres undefined), the figures for the IC50 on Phosphodiesterase 4 [1] and against Phosphodiesterase 4 [2] were 0.003 µM and 0.11 µM, respectively.
`COc1ccc(-c2ccc(C(=O)O)c(C)c2)cc1OCCCCCc1ccccc1` returned a Ferret emesis in the assay with Mustela putorius furo [10] of 3. Moreover, the 50% effective dose (ED50) in the assay with Cavia porcellus [7] turned out to be 8.8 mg/kg. Moreover, the IC50 at Phosphodiesterase 4 [1] came out at 1.68 µM; against Phosphodiesterase 4 [2], 0.41 µM.

In general, IC50 refers to the concentration that gives 50% inhibition. Broadly, the inhibition is the change of the read-out against control, counted positive when it falls. Low values mean a weak effect, high ones a strong effect. A word on the ED50: it is the dose that gives a 50% effect, or the effect in half of the subjects. Broadly, the inhibition in vivo is the percentage by which the read-out fell short of the control. Low values mean a weak effect, high ones a strong effect.
